Assay type in all cases: functional, cell-based
One experiment deals with MCF7. The experiment in a line: Cytotoxicity against human MCF7 cells after 72 hrs by calcein acetoxymethyl assay. Put shortly: (§1)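 Tumour cells kept in DMEM at 37 °C, 5% CO₂, 100% humidity; seeded at about 1.25 × 10⁵ cells/ml and preincubated 12 h. Compounds added at 0.5–50 μM (0.5–200 μM for FeCl₃·6H₂O) for 72 h. Live cells then stained 1 h with calcein AM and fluorescence read at 485/538 nm. IC₅₀ estimated as concentration lethal to 50% of cells; mean of three values.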

The test system of a further experiment is G-361. As to the kind of experiment: Cytotoxicity against human G361 cells after 72 hrs by calcein acetoxymethyl assay. Put shortly:
as §1

The test system of another experiment is HOS. As to the kind of experiment: Cytotoxicity against human HOS cells after 72 hrs by calcein acetoxymethyl assay. Put shortly:
as §1

Another experiment has as its system K562. The experiment in a line: Cytotoxicity against human K562 cells after 72 hrs by calcein acetoxymethyl assay. Put shortly: as §1

pIC50: −log10 of the molar value.

With FeCl3.6H2O, the negative-log IC50 (pIC50) in the experiment with MCF7 (mcf7), in the experiment on G-361 (g-361), in the experiment with HOS (hos) and with K562 (k562) was less than 3.70 in each case.

As to `OC[C@@H]1O[C@H](n2cnc3c(NCc4ccc(F)cc4)ncnc32)[C@@H](O)[C@H]1O`, the pIC50 was less than 4.30 in the experiment on MCF7 (Homo sapiens, MCF7, 72 h); less than 4.30 in the experiment with G-361 (Homo sapiens, G-361, 72 h); less than 4.30 in the experiment on HOS (Homo sapiens, HOS, 72 h); less than 4.30 in the experiment on K562 (Homo sapiens, K562, 72 h).

For the molecule `OC[C@@H]1O[C@H](n2cnc3c(NCc4ccc(OC(F)(F)F)cc4)ncnc32)[C@@H](O)[C@H]1O`, the pIC50 was less than 4.30 with MCF7 (Homo sapiens, MCF7, 72 h); less than 4.30 with G-361 (Homo sapiens, G-361, 72 h); less than 4.30 in the experiment with HOS (Homo sapiens, HOS, 72 h); less than 4.30 with K562 (Homo sapiens, K562, 72 h).

Values taken from ChEMBL document CHEMBL1151795, “Novel iron complexes bearing N6-substituted adenosine derivatives: synthesis, magnetic, 57Fe Mössbauer, DFT, and in vitro cytotoxicity studies” (Bioorg Med Chem, 2008).
